From ChEMBL document CHEMBL1932986, “Synthesis and in vitro antimycobacterial activity of compounds derived from (R)- and (S)-2-amino-1-butanol - The crucial role of the configuration” (Eur J Med Chem, 2012)
Converted amounts (≈) assume the structure as drawn. The source made the active and inactive calls. The rule behind the calls is not given here.

How the values were obtained:
Type in all cases: functional
[1] = test system: Mycobacterium tuberculosis; test: Antimycobacterial activity against Mycobacterium tuberculosis H37Rv after 45 days
Outline: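 Canetti proportion method. Compound in DMSO is added to Löwenstein–Jensen egg medium before coagulation (30 min, 85 °C), tested at three levels plus a lower one where needed. Tubes are inoculated with H37Rv at 10⁵ cells/ml and incubated 45 days at 37 °C. Colony counts versus drug-free control give percentage inhibition.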

[2] = test system: Bacillus subtilis; test: Antibacterial activity against Bacillus subtilis ATCC 6633 at 50 mg/ml after 24 hrs by agar diffusion test; conditions: for zone of inhibition at 50000 µg/mL: ATCC 6633, 24 h, read-out: DIZ
Outline: (§1)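 Agar diffusion: wells in agar filled with […] DMSO solution of compound at various concentrations; diameter of clear zone around application point measured. Bacteria grown 24 h at 37 °C on nutrient agar. Compounds first screened at 50 mg/ml; those active then tested at lower concentrations. Bracketed value = lowest concentration (mg/ml) giving zone >11 mm, reported only if activity retained at ≤1.25 mg/ml.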

[3] = test system: Bacillus; test: Antibacterial activity against Bacillus idosus B 241 at 50 mg/ml after 24 hrs by agar diffusion test; conditions: for zone of inhibition at 50000 µg/mL: B 241, 24 h, read-out: DIZ; outline: as §1
[4] = test system: Priestia megaterium; test: Antibacterial activity against Bacillus megaterium NRRL 1353895 at 50 mg/ml after 24 hrs by agar diffusion test; conditions: for zone of inhibition at 50000 µg/mL: NRRL 1353895, 24 h, read-out: DIZ; outline: as §1
[5] = test system: Bacillus mycoides; test: Antibacterial activity against Bacillus mycoides DSMZ 274 at 50 mg/ml after 24 hrs by agar diffusion test; conditions: for zone of inhibition at 50000 µg/mL: DSMZ 274, 24 h, read-out: DIZ; outline: as §1
[6] = test system: Bacillus cereus; test: Antibacterial activity against Bacillus cereus ATCC 11778 at 50 mg/ml after 24 hrs by agar diffusion test; conditions: for zone of inhibition at 50000 µg/mL: ATCC 11778, 24 h, read-out: DIZ; outline: as §1
[7] = test system: Acinetobacter johnsonii; test: Antibacterial activity against Acinetobacter johnsonii ATCC 17909 at 50 mg/ml after 24 hrs by agar diffusion test; conditions: for zone of inhibition at 50000 µg/mL: ATCC 17909, 24 h, read-out: DIZ; outline: as §1
[8] = test system: Staphylococcus aureus; test: Antibacterial activity against Staphylococcus aureus NRRL B 313 at 50 mg/ml after 24 hrs by agar diffusion test; conditions: for zone of inhibition at 50000 µg/mL: NRRL B 313, 24 h, read-out: DIZ
Outline: (§2)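 Agar diffusion: bacteria grown 24 h at 37 °C on nutrient agar. Wells in the agar are filled with […] of compound solution in DMSO at various concentrations. The diameter of the clear zone around the application point is measured. Bracketed values give the lowest concentration (mg/ml) that produces a zone >11 mm. A first screen is run at 50 mg/ml.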

[9] = test system: Micrococcus luteus; test: Antibacterial activity against Micrococcus luteus ATCC 9631 at 50 mg/ml after 24 hrs by agar diffusion test; conditions: for zone of inhibition at 50000 µg/mL: ATCC 9631, 24 h, read-out: DIZ; outline: as §1
[10] = test system: Escherichia coli; test: Antibacterial activity against Escherichia coli ATCC 8739 at 50 mg/ml after 24 hrs by agar diffusion test; conditions: for zone of inhibition at 50000 µg/mL: ATCC 8739, 24 h, read-out: DIZ; outline: as §1
[11] = test system: Candida tropicalis; test: Antifungal activity against Candida tropicalis ATCC 20336 at 50 mg/ml after 72 hrs by agar diffusion test
Outline: (§3)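 Agar diffusion: yeasts grown on yeast peptone dextrose agar and fungi on potato dextrose agar. Wells are filled with […] of compound solution in DMSO at various concentrations, and the clear-zone diameter is measured. Bracketed values give the lowest concentration (mg/ml) that produces a zone >11 mm. A first screen is run at 50 mg/ml.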

[12] = test system: Saccharomyces cerevisiae; test: Antifungal activity against Saccharomyces cerevisiae ATCC 9763 at 50 mg/ml after 72 hrs by agar diffusion test; conditions: for zone of inhibition at 50000 µg/mL: ATCC 9763, 72 h, read-out: DIZ; outline: as §3
[13] = test system: Penicillium chrysogenum; test: Antifungal activity against Penicillium chrysogenum CECT 2802 at 50 mg/ml after 72 hrs by agar diffusion test; outline: as §3
[14] = test system: Micrococcus luteus; test: Antibacterial activity against Sarcina lutea ATCC 9341 at 50 mg/ml after 24 hrs by agar diffusion test; conditions: for zone of inhibition at 50000 µg/mL: ATCC 9341, 24 h, read-out: DIZ; outline: as §2

SMILES | MIC [1] | zone of inhibition at 50000 µg/mL [4] | zone of inhibition at 50000 µg/mL [5] | zone of inhibition at 50000 µg/mL [6] | zone of inhibition at 50000 µg/mL [7] | zone of inhibition at 50000 µg/mL [9] | diameter of the inhibition zone (DIZ) [10] | diameter of the inhibition zone (DIZ) [11] | diameter of the inhibition zone (DIZ) [13] | zone of inhibition at 50000 µg/mL [14] | diameter of the inhibition zone (DIZ) [2] | diameter of the inhibition zone (DIZ) [3] | diameter of the inhibition zone (DIZ) [4] | diameter of the inhibition zone (DIZ) [5] | diameter of the inhibition zone (DIZ) [7] | diameter of the inhibition zone (DIZ) [8] | diameter of the inhibition zone (DIZ) [9] | diameter of the inhibition zone (DIZ) [12] | diameter of the inhibition zone (DIZ) [6] | further results
CC[C@H](CO)NCc1ccccc1OC | > 23.9 µM | 11 mm | 11 mm | 13 mm | 10 mm | 11 mm | inactive | inactive | inactive |  |  |  |  |  |  |  |  |  |  | zone of inhibition at 50000 µg/mL [2]: 10 mm; zone of inhibition at 50000 µg/mL [3]: 15 mm; zone of inhibition at 50000 µg/mL [8]: 10 mm; zone of inhibition at 50000 µg/mL [12]: 16 mm
CC[C@H](CO)NCc1ccnc2ccccc12 | 21.7 µM (≈ 5 µg/mL) | 11 mm | 16 mm | 13 mm | 13 mm | 10 mm |  |  |  | 13 mm |  |  |  |  |  |  |  |  |  | zone of inhibition at 50000 µg/mL [2]: 10 mm; zone of inhibition at 50000 µg/mL [3]: 12 mm; zone of inhibition at 50000 µg/mL [8]: 14 mm; zone of inhibition at 50000 µg/mL [10]: 20 mm; zone of inhibition at 50000 µg/mL ([13]; CECT 2802, 72 h, read-out: DIZ): 20 mm
CC[C@H](CO)N1C(=O)c2cccc3c(Br)ccc(c23)C1=O | > 14.4 µM |  |  |  |  |  |  | inactive | inactive |  | inactive | inactive | inactive | inactive | inactive | inactive | inactive | inactive |  | 
CC[C@H](CO)NS(=O)(=O)c1ccc(NC(C)=O)cc1 | > 17.5 µM |  |  |  |  |  | inactive | inactive |  |  | inactive | inactive | inactive | inactive | inactive | inactive | inactive | inactive | inactive | diameter of the inhibition zone (DIZ) [14]: inactive
CC[C@H](CO)NC(=S)Nc1ccccc1 | > 22.3 µM | 13 mm | 12 mm | 14 mm | 12 mm | 12 mm |  |  |  | 12 mm | inactive | inactive |  |  |  | inactive |  |  |  | zone of inhibition at 50000 µg/mL [10]: 16 mm; zone of inhibition at 50000 µg/mL ([11]; ATCC 20336, 72 h, read-out: DIZ): 16 mm; zone of inhibition at 50000 µg/mL [12]: 15 mm
CC[C@H](CO)N(Cc1cc2c(cc1Cl)OCO2)Cc1cc2c(cc1Cl)OCO2 | > 11.7 µM | 10 mm |  |  |  |  | inactive | inactive | inactive | 10 mm | inactive | inactive |  | inactive | inactive | inactive |  | inactive | inactive | 
CC[C@H](CO)NC(=O)c1ccccc1Br | > 18.4 µM |  |  |  |  |  |  | inactive | inactive |  | inactive | inactive | inactive | inactive | inactive | inactive | inactive | inactive | inactive | diameter of the inhibition zone (DIZ) [14]: inactive
